PMC8164216 (Pharmaceutical research, 2019)
“And” between values parts separate entries of the source, which are not always exact repeats. Equal entries are not always repeated. Marks after values point to notes of the source that are not given here.

Tests used:
[1] = Pharmacokinetic study in mice, non-compartmental analysis; type: in vivo, Female BALB/c mice
How it was run: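 Mice were dosed IV by tail vein (10, 50, 100 mg/kg) or by oral gavage (100 mg/kg), in 20% w/v cyclodextrin-saline. Plasma from terminal cardiac puncture (n = 3–4/time point; 15 min–24 h IV, 10 min–24 h oral) was quantified by LC/MS/MS (LLOQ 0.15 ng/mL). Naïve-pooled non-compartmental analysis assumed 19 g body weight. AUC was by trapezoidal method, extrapolated to infinity. Fold change is relative to the 10 mg/kg IV dose.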

[2] = Compartmental PK modeling with enterohepatic cycling and M-M elimination; type: in vivo, Female BALB/c mice; details: for Vp: simultaneous fit of IV and oral data; for Vmax / Km: M-M elimination; for CLb: clearance to bile compartment; for Km: female, BALB/c, mouse, plasma, other: intravenous and oral, fitted simultaneously
How it was run: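 Female BALB/c mice (18–20 g) got the test compound in 20% w/v cyclodextrin in normal saline, by tail-vein IV (10, 50, 100 mg/kg) or oral gavage (100 mg/kg). Terminal cardiac blood (isoflurane, lithium heparin; n = 3–4/time point) was taken to 24 h, and plasma was assayed by LC/MS/MS. Naïve-pooled IV and oral data were fitted together by maximum likelihood to enterohepatic-cycling models with lag time and Michaelis-Menten elimination.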

[3] = Compartmental PK modeling, full TMDD model; type: in vivo, Female BALB/c mice
MCT1 [4] = molecular target: T1, MCT1 (Mus musculus, UniProt P53986); assay: Full TMDD model; type: in vivo, Female BALB/c mice
T1 sequence (P53986 1-493): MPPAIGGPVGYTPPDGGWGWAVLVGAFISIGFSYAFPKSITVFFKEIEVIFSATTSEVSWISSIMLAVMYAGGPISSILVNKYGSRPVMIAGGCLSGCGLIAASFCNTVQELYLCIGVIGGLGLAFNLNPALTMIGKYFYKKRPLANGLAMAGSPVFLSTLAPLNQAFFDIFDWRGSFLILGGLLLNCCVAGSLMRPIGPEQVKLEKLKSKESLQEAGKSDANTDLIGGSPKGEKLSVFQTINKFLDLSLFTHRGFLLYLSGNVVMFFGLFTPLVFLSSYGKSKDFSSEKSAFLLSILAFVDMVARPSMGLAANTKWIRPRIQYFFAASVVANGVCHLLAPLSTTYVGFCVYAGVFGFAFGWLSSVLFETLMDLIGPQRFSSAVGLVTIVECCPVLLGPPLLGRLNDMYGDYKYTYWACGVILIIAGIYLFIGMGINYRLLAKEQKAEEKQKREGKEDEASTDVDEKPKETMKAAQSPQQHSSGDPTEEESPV
T1 sequence (P18572 140-389 partner limits assumed): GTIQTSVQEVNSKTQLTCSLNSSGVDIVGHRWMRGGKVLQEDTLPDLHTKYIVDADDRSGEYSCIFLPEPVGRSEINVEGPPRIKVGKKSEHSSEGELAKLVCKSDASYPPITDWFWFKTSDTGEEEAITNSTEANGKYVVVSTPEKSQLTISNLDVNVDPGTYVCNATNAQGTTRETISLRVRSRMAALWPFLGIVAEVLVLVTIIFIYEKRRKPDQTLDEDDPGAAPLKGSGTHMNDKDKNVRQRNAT

MCT1 [5] = details: cited from earlier work
MCT2 = details: to a lesser extent than MCT1; cited from earlier work
MCT1 [6] = details: murine 4T1 cells; cited from earlier work
[7] = breast tumor xenograft study; cited from earlier work
[8] = female, BALB/c, mouse, plasma, iv, 10 mg/kg
[9] = female, BALB/c, mouse, plasma, iv, 50 mg/kg
[10] = female, BALB/c, mouse, plasma, iv, 100 mg/kg
[11] = female, BALB/c, mouse, plasma, po, 100 mg/kg

Cc1[nH]nc(C(F)(F)F)c1Cc1sc2c(c1C(=O)N1C[C@](C)(O)CO1)c(=O)n(C)c(=O)n2C(C)C [AZD3965, 5-[(4S)-4-hydroxy-4-methyl-1,2-oxazolidine-2-carbonyl]-1-isopropyl-3-methyl-6-{[3-methyl-5-(trifluoromethyl)-2H-pyrazol-4-yl]methyl}thieno[2,3-d]pyrimidine-2,4-dione]
Vc/F ([1]; IV 10 mg/kg, mice (19 g)): 53.4 mL | AUC0−∞, fold change from the lowest IV dose ([1]; IV 50 mg/kg vs 10 mg/kg): 8.36 fold | CL, fold change from the lowest IV dose ([1]; IV 50 mg/kg vs 10 mg/kg): 0.50 fold | Cmax, fold change from the lowest IV dose ([1]; IV 50 mg/kg vs 10 mg/kg): 7.49 fold | Vss, fold change from the lowest IV dose ([1]; IV 50 mg/kg vs 10 mg/kg): 0.58 fold | t1/2, fold change from the lowest IV dose ([1]; IV 50 mg/kg vs 10 mg/kg): 0.89 fold | λz, fold change from the lowest IV dose ([1]; IV 50 mg/kg vs 10 mg/kg): 1.12 fold | Vc/F ([1]; IV 50 mg/kg, mice (19 g)): 31.0 mL | AUC0−∞, fold change from the lowest IV dose ([1]; IV 100 mg/kg vs 10 mg/kg): 17.5 fold | CL, fold change from the lowest IV dose ([1]; IV 100 mg/kg vs 10 mg/kg): 0.47 fold | Cmax, fold change from the lowest IV dose ([1]; IV 100 mg/kg vs 10 mg/kg): 13.6 fold | Vss, fold change from the lowest IV dose ([1]; IV 100 mg/kg vs 10 mg/kg): 0.65 fold | t1/2, fold change from the lowest IV dose ([1]; IV 100 mg/kg vs 10 mg/kg): 0.87 fold | λz, fold change from the lowest IV dose ([1]; IV 100 mg/kg vs 10 mg/kg): 1.16 fold | Vc/F ([1]; IV 100 mg/kg, mice (19 g)): 34.6 mL | AUC(0-inf) [1, 8]: 4940 ng·h/mL | Cmax [1, 8]: 4020 ng/mL | Vd [1, 8]: 0.0442 L | clearance [1, 8]: 0.773 mL/min | concentration at 24 h [1, 8]: 0.285 ng/mL | half-life [1, 8]: 2.91 h | k el [1, 8]: 6.61e-05 s⁻¹ | AUC(0-inf) [1, 9]: 41300 ng·h/mL | Cmax [1, 9]: 30100 ng/mL | Vd [1, 9]: 0.0256 L | clearance [1, 9]: 0.383 mL/min | half-life [1, 9]: 2.6 h | k el [1, 9]: 7.39e-05 s⁻¹ | AUC(0-inf) [1, 10]: 86400 ng·h/mL | Cmax [1, 10]: 54500 ng/mL | Vd [1, 10]: 0.0286 L | clearance [1, 10]: 0.367 mL/min | half-life [1, 10]: 2.51 h | k el [1, 10]: 7.64e-05 s⁻¹ | bioavailability ([1]; female, BALB/c, mouse, plasma, oral, 100 mg/kg): 82.7% | AUC(0-inf) [1, 11]: 71400 ng·h/mL | Cmax [1, 11]: 30300 ng/mL | Tmax [1, 11]: 0.333 h | half-life [1, 11]: 4.46 h | k el [1, 11]: 4.33e-05 s⁻¹ | CL/F ([1]; oral 100 mg/kg, mice (19 g)): 26.6 mL/h | Vc/F ([1]; oral 100 mg/kg, mice (19 g)): 171 mL | CLd ([2]; Model A): 0.332 ± 0.064 (19.3) ml/h | F ([2]; Model A): 1.00 ± 0.003 (0.32) | ka ([2]; Model A): 3.39 ± 1.11 (32.7) h^−1 | Vp ([2]; Model A (EHC model)): 48.6 ± 5.86 (12.1) ml | Vmax ([2]; Model A): 26.4 ± 8.30 (31.7) μg/h | CLb ([2]; Model A): 0.529 ± 0.074 (13.9) ml/h | ko ([2]; Model A, first-order rate constant of release from bile): 0.0015 ± 0.0004 ^a (29.0) h^−1 | Tlag ([2]; Model A, fixed in final estimation): 5.92 (Fixed) h | CLd ([2]; Model B): 0.023 ± 0.003 (11.1) ml/h | F ([2]; Model B): 0.998 ± 0.003 (0.31) | ka ([2]; Model B): 5.13 ± 1.98 (38.6) h^−1 | Vp ([2]; Model B (simplified EHC model)): 55.8 ± 5.20 (9.35) ml | Tlag.iv ([2]; Model B, IV): 6.00 ± 0.0006 (0.01) h | Vmax ([2]; Model B): 411 ± 42.0 (10.3) μg/h | CLb ([2]; Model B): 0.178 ± 0.019 (10.8) ml/h | Tlag.po ([2]; Model B, oral): 5.90 ± 0.06 (1.05) h | ko ([2]; Model B, zero-order rate constant of release from bile): 0.386 ± 0.146 ^b (37.9) ng/h | Km ([2]; Model A): 9.59 ± 4.63 µg/mL | Km ([2]; Model B): 385 ± 58 µg/mL | ka ([3]; Model C): 34.4 ± 4.80 (14.0) h^−1 | kpt ([3]; Model C): 0.302 ± 0.074 (24.7) h^−1 | ktp ([3]; Model C): 0.452 ± 0.041 (9.12) h^−1 | Vp ([3]; Model C (full TMDD model), fixed): 2.04 ml and 2.04 (Fixed) ml | Rtotal (total transporter concentration) (MCT1 [4]; Model C): 54.8 ± 4.90 μg/ml and 54.8 ± 4.90 (8.92) μg/ml | kon (MCT1 [4]; Model C, converted based on the molecular weight): 6.21 ± 5.92 (95. 3) μM^−1 h^−1 | koff (MCT1 [4]; mouse): 0.00641 s⁻¹ | Ki (MCT1 [5]): 1.6 nM | activity against MCT2 (MCT2): some activity | duration of inhibition of L-lactate uptake (MCT1 [6]): up to 5 h | pre-incubation period for maximal inhibition of L-lactate uptake (MCT1 [6]): 5 min | concentration in 4T1 tumor versus plasma [7]: 25.5 fold
